ChEMBL document CHEMBL1681705, “Optimisation of ITK inhibitors through successive iterative design cycles” (Bioorg Med Chem Lett, 2011)

Tests used:
[1] = molecular target: Tyrosine-protein kinase Lck (Homo sapiens) (UniProt P06239); assay: Inhibition of Lck at 1 uM
Summary of the method: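 Single-point screen within a 108-kinase selectivity panel. Each kinase was tested with inhibitor at 0.1 and 1.0 micromolar, and activity was recorded as percent inhibition.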

[2] = molecular target: Insulin receptor (Homo sapiens) (UniProt P06213); assay: Inhibition of IR at 1 uM; values are per cent of control
[3] = Inhibition of PKA at 1 uM; values are per cent of control
[4] = Inhibition of PKA at 0.1 uM; values are per cent of control
[5] = molecular target: Tyrosine-protein kinase SYK (Homo sapiens) (UniProt P43405); assay: Inhibition of Syk at 0.1 uM; values are per cent of control
[6] = molecular target: Fibroblast growth factor receptor 3 (Homo sapiens) (UniProt P22607); assay: Inhibition of FGFR3 at 1 uM; values are per cent of control
[7] = molecular target: LIM domain kinase 1 (Homo sapiens) (UniProt P53667); assay: Inhibition of LIMK1 at 1 uM; values are per cent of control
[8] = molecular target: Serine/threonine-protein kinase 33 (Homo sapiens) (UniProt Q9BYT3); assay: Inhibition of STK33 at 1 uM; values are per cent of control
[9] = molecular target: T1, Serine/threonine-protein kinase STK11 (Homo sapiens) (UniProt Q15831); assay: Inhibition of LKB1 at 0.1 uM; values are per cent of control
T1 sequence (whole entry): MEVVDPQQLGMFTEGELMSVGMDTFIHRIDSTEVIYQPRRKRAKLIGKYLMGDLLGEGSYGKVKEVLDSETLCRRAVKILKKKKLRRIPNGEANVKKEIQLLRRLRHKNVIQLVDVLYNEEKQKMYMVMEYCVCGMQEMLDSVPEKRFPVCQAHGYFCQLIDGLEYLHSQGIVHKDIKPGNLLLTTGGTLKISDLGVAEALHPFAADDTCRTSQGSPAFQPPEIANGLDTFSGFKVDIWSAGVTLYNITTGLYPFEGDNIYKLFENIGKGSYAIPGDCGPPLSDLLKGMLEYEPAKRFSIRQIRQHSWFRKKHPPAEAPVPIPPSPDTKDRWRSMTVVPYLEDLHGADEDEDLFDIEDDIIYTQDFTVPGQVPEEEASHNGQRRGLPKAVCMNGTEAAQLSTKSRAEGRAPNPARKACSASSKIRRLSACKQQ

[10] = molecular target: BDNF/NT-3 growth factors receptor (Homo sapiens) (UniProt Q16620); assay: Inhibition of TrkB at 0.1 uM; values are per cent of control
[11] = molecular target: T2, Ephrin type-A receptor 8 (Homo sapiens) (UniProt P29322); assay: Inhibition of EphA8 at 0.1 uM; values are per cent of control
T2 sequence (whole entry): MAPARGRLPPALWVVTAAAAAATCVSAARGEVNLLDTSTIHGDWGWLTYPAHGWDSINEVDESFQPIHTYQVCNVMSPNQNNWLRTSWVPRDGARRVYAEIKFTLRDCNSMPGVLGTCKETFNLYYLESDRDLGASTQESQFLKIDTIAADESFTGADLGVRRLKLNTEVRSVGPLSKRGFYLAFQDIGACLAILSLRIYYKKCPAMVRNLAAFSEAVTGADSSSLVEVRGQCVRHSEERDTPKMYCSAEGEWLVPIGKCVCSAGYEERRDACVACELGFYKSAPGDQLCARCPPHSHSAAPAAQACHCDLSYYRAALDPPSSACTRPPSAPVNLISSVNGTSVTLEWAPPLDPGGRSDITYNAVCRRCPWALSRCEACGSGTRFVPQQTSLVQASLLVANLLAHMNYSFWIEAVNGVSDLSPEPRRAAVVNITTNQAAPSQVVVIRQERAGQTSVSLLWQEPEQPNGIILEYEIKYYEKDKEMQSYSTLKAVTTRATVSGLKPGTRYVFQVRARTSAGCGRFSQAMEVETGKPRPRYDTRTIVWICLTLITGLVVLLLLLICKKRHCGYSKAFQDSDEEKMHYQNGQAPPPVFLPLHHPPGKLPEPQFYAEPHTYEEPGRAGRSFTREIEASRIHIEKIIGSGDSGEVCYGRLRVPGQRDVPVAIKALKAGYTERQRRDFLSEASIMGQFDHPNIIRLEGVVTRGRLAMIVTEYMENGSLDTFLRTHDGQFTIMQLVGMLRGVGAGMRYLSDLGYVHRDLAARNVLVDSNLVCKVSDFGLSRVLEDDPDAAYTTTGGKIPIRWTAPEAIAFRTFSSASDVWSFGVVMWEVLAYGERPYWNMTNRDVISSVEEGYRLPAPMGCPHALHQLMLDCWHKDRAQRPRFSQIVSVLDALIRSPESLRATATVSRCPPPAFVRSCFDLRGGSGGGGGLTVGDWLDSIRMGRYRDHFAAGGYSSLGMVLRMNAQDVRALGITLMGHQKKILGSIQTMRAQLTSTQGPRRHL

[12] = molecular target: RAC-beta serine/threonine-protein kinase (Homo sapiens) (UniProt P31751); assay: Inhibition of PKBbeta at 1 uM; values are per cent of control
[13] = molecular target: T3, Aurora kinase A (Homo sapiens) (UniProt O14965); assay: Inhibition of aurora-A at 1 uM; values are per cent of control
T3 sequence (whole entry): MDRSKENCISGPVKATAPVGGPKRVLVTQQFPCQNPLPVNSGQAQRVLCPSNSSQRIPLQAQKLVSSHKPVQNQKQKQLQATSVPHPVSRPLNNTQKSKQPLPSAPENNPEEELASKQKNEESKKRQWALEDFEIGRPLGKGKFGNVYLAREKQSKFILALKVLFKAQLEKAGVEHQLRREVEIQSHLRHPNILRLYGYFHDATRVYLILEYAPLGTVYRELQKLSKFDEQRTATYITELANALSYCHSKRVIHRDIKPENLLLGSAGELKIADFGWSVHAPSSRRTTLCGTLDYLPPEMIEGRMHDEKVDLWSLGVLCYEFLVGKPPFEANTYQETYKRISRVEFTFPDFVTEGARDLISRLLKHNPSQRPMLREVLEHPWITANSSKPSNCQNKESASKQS

[14] = molecular target: Platelet-derived growth factor receptor beta (Homo sapiens) (UniProt P09619); assay: Inhibition of PDGFRbeta at 0.1 uM; values are per cent of control
Platelet-derived growth factor receptor beta (Homo sapiens), sequence (P09619 whole entry): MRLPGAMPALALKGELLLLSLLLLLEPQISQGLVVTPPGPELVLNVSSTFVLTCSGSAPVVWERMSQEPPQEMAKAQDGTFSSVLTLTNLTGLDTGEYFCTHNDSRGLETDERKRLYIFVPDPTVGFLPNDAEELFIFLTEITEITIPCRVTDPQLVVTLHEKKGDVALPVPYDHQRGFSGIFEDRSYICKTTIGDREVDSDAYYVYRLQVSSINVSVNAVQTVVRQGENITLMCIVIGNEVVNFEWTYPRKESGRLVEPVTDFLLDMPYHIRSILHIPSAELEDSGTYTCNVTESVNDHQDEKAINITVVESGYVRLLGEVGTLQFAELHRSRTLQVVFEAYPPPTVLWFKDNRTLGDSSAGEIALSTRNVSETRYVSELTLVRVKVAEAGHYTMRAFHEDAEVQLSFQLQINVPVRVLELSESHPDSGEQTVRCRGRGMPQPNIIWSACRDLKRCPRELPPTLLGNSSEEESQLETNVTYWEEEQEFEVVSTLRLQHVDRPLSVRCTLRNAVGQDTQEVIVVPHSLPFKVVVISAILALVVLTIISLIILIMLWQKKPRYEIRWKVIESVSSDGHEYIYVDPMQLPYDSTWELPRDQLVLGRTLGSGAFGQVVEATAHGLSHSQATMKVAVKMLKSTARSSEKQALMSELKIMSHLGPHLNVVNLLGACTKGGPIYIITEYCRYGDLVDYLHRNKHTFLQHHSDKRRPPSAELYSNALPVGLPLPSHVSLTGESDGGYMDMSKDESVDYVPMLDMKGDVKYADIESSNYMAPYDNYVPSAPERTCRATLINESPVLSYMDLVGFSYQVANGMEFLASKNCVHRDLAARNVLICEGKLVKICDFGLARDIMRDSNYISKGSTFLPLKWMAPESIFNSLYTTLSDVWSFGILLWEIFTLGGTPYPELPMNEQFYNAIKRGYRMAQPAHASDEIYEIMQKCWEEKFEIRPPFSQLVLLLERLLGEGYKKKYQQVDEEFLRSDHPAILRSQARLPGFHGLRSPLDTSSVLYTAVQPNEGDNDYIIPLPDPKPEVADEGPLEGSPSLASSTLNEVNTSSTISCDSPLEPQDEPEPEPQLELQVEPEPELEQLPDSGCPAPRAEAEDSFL

BDNF/NT-3 growth factors receptor (Homo sapiens), sequence (Q16620 32-822 limits assumed): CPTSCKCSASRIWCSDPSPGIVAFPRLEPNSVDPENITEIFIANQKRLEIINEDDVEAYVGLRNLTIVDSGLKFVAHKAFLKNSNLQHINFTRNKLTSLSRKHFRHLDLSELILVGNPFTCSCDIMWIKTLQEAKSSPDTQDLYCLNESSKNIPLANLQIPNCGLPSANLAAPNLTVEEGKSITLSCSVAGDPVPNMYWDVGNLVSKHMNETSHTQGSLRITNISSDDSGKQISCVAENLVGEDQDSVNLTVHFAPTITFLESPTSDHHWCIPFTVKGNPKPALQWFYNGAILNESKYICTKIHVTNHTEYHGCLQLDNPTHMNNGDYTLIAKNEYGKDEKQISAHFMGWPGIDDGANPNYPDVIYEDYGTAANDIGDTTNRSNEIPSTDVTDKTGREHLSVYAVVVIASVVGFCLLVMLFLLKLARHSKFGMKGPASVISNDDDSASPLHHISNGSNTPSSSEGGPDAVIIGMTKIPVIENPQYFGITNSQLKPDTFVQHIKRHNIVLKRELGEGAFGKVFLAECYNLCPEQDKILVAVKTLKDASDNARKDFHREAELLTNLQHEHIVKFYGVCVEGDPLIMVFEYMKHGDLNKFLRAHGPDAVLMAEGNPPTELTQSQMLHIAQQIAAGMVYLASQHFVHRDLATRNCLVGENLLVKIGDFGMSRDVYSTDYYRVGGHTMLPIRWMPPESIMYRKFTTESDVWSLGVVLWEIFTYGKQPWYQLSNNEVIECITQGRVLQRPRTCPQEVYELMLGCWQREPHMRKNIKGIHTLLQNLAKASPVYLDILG
Insulin receptor (Homo sapiens), sequence (P06213 28-758 limits assumed): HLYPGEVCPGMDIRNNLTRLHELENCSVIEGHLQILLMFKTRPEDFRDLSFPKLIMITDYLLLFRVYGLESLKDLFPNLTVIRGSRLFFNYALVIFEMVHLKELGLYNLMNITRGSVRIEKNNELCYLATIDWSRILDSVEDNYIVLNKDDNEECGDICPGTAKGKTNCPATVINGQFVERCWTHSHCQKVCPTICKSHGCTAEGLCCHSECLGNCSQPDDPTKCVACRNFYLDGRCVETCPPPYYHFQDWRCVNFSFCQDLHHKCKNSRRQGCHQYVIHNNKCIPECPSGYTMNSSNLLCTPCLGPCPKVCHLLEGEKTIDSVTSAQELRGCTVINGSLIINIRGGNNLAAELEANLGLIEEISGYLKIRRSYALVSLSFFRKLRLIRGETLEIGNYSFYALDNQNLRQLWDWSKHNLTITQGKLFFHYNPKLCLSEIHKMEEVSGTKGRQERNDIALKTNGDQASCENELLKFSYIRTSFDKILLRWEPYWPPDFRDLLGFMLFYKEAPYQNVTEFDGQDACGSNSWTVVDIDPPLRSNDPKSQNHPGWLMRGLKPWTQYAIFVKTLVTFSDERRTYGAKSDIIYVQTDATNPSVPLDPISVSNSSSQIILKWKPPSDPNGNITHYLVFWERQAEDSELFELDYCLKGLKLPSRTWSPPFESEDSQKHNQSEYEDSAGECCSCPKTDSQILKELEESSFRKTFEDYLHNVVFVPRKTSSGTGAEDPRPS
Insulin receptor (Homo sapiens), sequence (P06213 763-1382 limits assumed): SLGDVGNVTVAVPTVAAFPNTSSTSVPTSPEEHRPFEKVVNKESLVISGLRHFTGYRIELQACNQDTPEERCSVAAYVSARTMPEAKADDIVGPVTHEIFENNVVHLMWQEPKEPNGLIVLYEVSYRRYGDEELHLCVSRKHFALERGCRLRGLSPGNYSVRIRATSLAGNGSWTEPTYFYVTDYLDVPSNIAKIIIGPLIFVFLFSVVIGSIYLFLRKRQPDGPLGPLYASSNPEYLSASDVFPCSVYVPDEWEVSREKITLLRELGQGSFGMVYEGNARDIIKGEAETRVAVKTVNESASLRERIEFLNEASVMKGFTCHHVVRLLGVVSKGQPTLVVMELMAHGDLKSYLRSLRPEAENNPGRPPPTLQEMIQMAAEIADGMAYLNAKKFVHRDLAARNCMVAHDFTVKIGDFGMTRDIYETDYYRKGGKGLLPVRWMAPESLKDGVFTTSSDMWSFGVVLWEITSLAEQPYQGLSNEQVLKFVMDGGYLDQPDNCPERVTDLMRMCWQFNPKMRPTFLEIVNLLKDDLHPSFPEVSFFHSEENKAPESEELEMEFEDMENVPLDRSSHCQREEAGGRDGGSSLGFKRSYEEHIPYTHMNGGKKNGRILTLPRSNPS
RAC-beta serine/threonine-protein kinase (Homo sapiens), sequence (P31751 whole entry): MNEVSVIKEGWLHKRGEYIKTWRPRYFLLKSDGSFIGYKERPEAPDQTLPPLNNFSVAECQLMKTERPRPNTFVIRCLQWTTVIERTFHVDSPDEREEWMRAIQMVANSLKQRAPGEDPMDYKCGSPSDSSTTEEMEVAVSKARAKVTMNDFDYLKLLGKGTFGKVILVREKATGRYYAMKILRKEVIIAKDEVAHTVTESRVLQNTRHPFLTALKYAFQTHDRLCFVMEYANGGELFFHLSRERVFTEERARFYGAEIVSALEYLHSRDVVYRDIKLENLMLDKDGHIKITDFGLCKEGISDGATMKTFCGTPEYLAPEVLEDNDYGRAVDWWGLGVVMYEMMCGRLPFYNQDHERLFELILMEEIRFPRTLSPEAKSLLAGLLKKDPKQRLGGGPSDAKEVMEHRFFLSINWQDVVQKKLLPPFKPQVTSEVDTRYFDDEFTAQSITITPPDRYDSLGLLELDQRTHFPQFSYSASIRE
LIM domain kinase 1 (Homo sapiens), sequence (P53667 whole entry, looked up, the tested form may be a part): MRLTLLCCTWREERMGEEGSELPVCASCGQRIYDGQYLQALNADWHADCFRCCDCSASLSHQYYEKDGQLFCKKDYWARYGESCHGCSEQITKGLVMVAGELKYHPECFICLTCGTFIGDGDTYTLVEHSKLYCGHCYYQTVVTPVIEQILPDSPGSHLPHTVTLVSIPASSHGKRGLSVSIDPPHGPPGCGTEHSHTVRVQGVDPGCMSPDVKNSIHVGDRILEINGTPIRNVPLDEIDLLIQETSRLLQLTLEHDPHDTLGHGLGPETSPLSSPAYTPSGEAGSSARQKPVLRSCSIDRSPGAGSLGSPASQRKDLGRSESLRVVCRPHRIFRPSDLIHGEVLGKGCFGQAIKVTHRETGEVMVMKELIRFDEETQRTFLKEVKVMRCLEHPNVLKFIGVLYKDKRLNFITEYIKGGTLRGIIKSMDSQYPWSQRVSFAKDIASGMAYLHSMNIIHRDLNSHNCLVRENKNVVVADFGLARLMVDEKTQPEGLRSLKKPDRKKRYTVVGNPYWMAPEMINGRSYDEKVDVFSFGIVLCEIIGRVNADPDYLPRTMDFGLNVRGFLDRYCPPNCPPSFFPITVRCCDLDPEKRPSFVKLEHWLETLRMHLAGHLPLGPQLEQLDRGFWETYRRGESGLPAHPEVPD
Tyrosine-protein kinase Lck (Homo sapiens), sequence (P06239 2-509 limits assumed): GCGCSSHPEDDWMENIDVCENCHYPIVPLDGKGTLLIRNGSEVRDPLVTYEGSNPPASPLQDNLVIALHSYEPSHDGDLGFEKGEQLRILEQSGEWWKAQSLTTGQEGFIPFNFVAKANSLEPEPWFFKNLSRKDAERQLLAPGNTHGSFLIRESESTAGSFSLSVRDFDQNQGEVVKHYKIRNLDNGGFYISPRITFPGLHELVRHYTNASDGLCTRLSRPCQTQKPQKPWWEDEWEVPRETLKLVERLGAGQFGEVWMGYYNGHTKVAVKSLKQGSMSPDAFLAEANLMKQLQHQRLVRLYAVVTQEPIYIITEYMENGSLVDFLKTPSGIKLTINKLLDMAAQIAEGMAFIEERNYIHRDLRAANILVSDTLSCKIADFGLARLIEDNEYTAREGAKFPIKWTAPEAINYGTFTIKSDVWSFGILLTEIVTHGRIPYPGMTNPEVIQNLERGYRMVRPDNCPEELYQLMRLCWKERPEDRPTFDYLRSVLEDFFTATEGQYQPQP

| SMILES | inhibition [1] | residual activity [2] | residual activity [3] | residual activity [4] | residual activity [5] | residual activity [6] | residual activity [7] | residual activity [8] | residual activity [9] | residual activity [10] | residual activity [11] | residual activity [12] | residual activity [13] | residual activity [14] |
| --- | --- | --- | --- | --- | --- | --- | --- | --- | --- | --- | --- | --- | --- | --- |
| Cc1ccc2cc(-c3n[nH]c4ccc(NC5CCN(Cc6ccccc6)CC5)cc34)[nH]c2c1 | 9% | 60% | 5% | 41% | 0% | -3% | 73% | 4% | 97% | 1% | 92% | 85% | -7% | 82% |
| Cc1ccc2cc(-c3n[nH]c4ccc(NC5CCNC5)cc34)[nH]c2c1 (stereo not drawn) | 0% | 66% | 6% | 42% | 2% | 1% | 4% | 6% | 104% | 2% | 97% | 88% | 0% | 85% |
